Assay results reported in ChEMBL document CHEMBL3875163, “Novel urea and bis-urea primaquine derivatives with hydroxyphenyl or halogenphenyl substituents: Synthesis and biological evaluation” (Eur J Med Chem, 2016).
Values after ≈ are worked out from the molar mass of the structure shown.

Columns and labels:
[1] = Growth inhibition of human SW620 cells after 72 hrs by MTT assay; format: functional, cell-based; conditions: SW-620, 72 h
In short: (§1)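 Modified NCI DTP protocol: cells in DMEM with 10% FBS, 2 mM glutamine, antibiotics, 37 °C, 5% CO2; seeded 1 × 10^4 to 3 × 10^4 cells/ml on day 0, exposed to five 10-fold dilutions (10^-8 to 10^-4 M) for 72 h; solvent control. MTT read-out; quadruplicate points in three experiments; IC50 by linear regression of growth percentages bracketing 50%.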

[2] = Growth inhibition of human MIAPaCa2 cells after 72 hrs by MTT assay; format: functional, cell-based; conditions: MIA PaCa-2, 72 h
[3] = Growth inhibition of human NCI-H460 cells after 72 hrs by MTT assay; format: functional, cell-based; conditions: NCI-H460, 72 h; in short: as §1
[4] = Growth inhibition of mouse L1210 cells after 72 hrs by MTT assay; format: functional, cell-based; conditions: L1210, 72 h
[5] = Growth inhibition of human Molt4/C8 cells after 72 hrs by MTT assay; format: functional, cell-based; conditions: MOLT-4, 72 h
[6] = Antioxidant activity assessed as DPPH radical scavenging activity at 100 uM after 60 mins relative to control; format: functional
In short: (§2)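 Compound in DMSO added to DPPH in absolute ethanol, 0.1 mM final; absorbance at 517 nm after 20 and 60 min at room temperature. At least triplicate.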

[7] = Growth inhibition of human MCF7 cells after 72 hrs by MTT assay; format: functional, cell-based; conditions: MCF7, 72 h; in short: as §1
[8] = Growth inhibition of human CEM cells after 72 hrs by MTT assay; format: functional, cell-based; conditions: CCRF-CEM
[9] = Antioxidant activity assessed as inhibition of AAPH-induced linoleic acid lipid peroxidation at 1 x 10^-4 M by UV-absorbance method relative to control; format: functional
In short: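 Linoleic acid peroxidation: 16 mM sodium linoleate dispersion in 0.05 M phosphate buffer pH 7.4 at 37 °C under air, initiated by AAPH (40 mM solution); compound at 1 × 10^-4 M; oxidation followed at 234 nm. At least triplicate.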

[10] = Antioxidant activity assessed as DPPH radical scavenging activity at 100 uM after 20 mins relative to control; format: functional; in short: as §2
[11] = Growth inhibition of human HeLa cells after 72 hrs by MTT assay; format: functional, cell-based
[12] = system: Glycine max; test: Inhibition of soybean LOX assessed as reduction in conversion of sodium linoleate to 13-hydroperoxylinoleic acid at 1 x 10^-4 M relative to control
In short: (§3)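 Soybean lipoxygenase incubated at room temperature with sodium linoleate (0.1 mM) and test compound (DMSO stocks); formation of 13-hydroperoxylinoleic acid read at 234 nm. Single-point screening at 1 × 10^-4 M; IC50 from several concentrations. At least triplicate.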

[13] = Inhibition of soybean LOX assessed as reduction in conversion of sodium linoleate to 13-hydroperoxylinoleic acid; design: species or system Glycine max; in short: as §3
[14] = system: Pseudomonas aeruginosa; test: Antibacterial activity against Pseudomonas aeruginosa ATCC 27853 after 18 hrs by serial microdilution broth assay; format: functional; conditions: ATCC 27853, 18 h
In short: (§4)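 Broth microdilution MIC per EUCAST for aerobic bacteria in Mueller-Hinton broth, serial dilution 1000 to 0.78125 µg/ml from 10 mg/ml DMSO stocks. Inoculum from trypticase soy broth cultures (18 h, 37 °C), set to 0.5 McFarland in PBS pH 7.4, diluted 1:10. 18 h aerobic incubation at 35 °C in dark, then TTC 0.5 mg/ml for 3 h, HCl-isopropanol, A490. MIC = lowest concentration giving 50% inhibition versus untreated; duplicates.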

[15] = system: Staphylococcus aureus; test: Antibacterial activity against methicillin sensitive Staphylococcus aureus ATCC 25213 after 18 hrs by serial microdilution broth assay; format: functional; conditions: ATCC 25213, 18 h; in short: as §4
[16] = system: Staphylococcus aureus; test: Antibacterial activity against Staphylococcus aureus ATCC 6538 after 18 hrs by serial microdilution broth assay; format: functional; conditions: ATCC 6538, 18 h; in short: as §4
[17] = system: Candida albicans; test: Antifungal activity against Candida albicans ATCC 90028 after 18 hrs by serial microdilution broth assay; format: functional; conditions: ATCC 90028, 18 h
In short: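 Yeast microdilution in RPMI 1640 with glutamine plus 2% glucose, 1000 to 0.78125 µg/ml from 10 mg/ml DMSO stocks. Growth read with XTT (10 mg/ml) mixed 7:1 with menadione (1 mg/ml in acetone), absorbance at 540 nm. MIC taken as lowest concentration giving 50% growth inhibition versus untreated cells; tests in duplicate.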

[18] = system: Enterococcus faecalis; test: Antibacterial activity against vancomycin susceptible Enterococcus faecalis ATCC 29212 after 18 hrs by serial microdilution broth assay; format: functional; conditions: ATCC 29212, 18 h; in short: as §4
[19] = system: Pseudomonas aeruginosa; test: Antibacterial activity against multi-drug resistant Pseudomonas aeruginosa MFBF after 18 hrs by serial microdilution broth assay; format: functional
In short: (§5)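 EUCAST-based broth microdilution in Mueller-Hinton broth. Glycerol stock cultures grown in trypticase soy broth 18 h at 37 °C; inoculum in PBS pH 7.4 at 0.5 McFarland, diluted 1:10 in broth. Compounds from DMSO stocks, 1000 to 0.78125 µg/ml; 18 h aerobic, 35 °C, dark. TTC 0.5 mg/ml added, 3 h, then HCl/isopropanol, A490. MIC = lowest concentration giving 50% inhibition vs untreated; duplicates, averaged.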

[20] = system: Bacillus pumilus; test: Antibacterial activity against Bacillus pumilus NCTC 8241 after 18 hrs by serial microdilution broth assay; format: functional; conditions: NCTC 8241, 18 h; in short: as §4
[21] = Cytotoxicity against HEK cells assessed as reduction in cell viability at 6.25 to 100 ug/ml after 24 hrs by MTT assay; format: toxicity, cell-based; conditions: human, hek293, 24 h
In short: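 HEK 293 cells, 5 × 10^3 per well, treated next day for 24 h with compound (range within 200 to 1.5625 µg/ml). MTT 0.5 mg/ml in DMEM/10% FBS, 4 h at 37 °C, 5% CO2; formazan in DMSO, A570. Viability as percent of untreated control; triplicates, three independent experiments.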

[22] = system: Pseudomonas aeruginosa; test: Antibacterial activity against Pseudomonas aeruginosa ATCC 9027 after 18 hrs by serial microdilution broth assay; format: functional; conditions: ATCC 9027, 18 h; in short: as §5
[23] = system: Escherichia coli; test: Antibacterial activity against Escherichia coli ATCC 10535 after 18 hrs by serial microdilution broth assay; format: functional; conditions: ATCC 10535, 18 h; in short: as §4
[24] = system: Enterococcus faecalis; test: Antibacterial activity against vancomycin resistant Enterococcus faecalis MFBF 11419 after 18 hrs by serial microdilution broth assay; format: functional; conditions: MFBF 11419, 18 h; in short: as §5
[25] = Hemolytic activity against human RBC at 100 ug/ml after 1 hr relative to control; format: ADME, cell-based, Erythrocyte; conditions: red blood cells (RBC), read-out: Activity
[26] = system: Bacillus cereus; test: Antibacterial activity against Bacillus cereus ATCC 11778 after 18 hrs by serial microdilution broth assay; format: functional; conditions: ATCC 11778, 18 h; in short: as §4
[27] = system: Bacillus spizizenii; test: Antibacterial activity against Bacillus subtilis ATCC 6633 after 18 hrs by serial microdilution broth assay; format: functional; conditions: ATCC 6633, 18 h; in short: as §4
[28] = system: Staphylococcus aureus; test: Antibacterial activity against methicillin sensitive Staphylococcus aureus ATCC 25923 after 18 hrs by serial microdilution broth assay; format: functional; conditions: ATCC 25923, 18 h; in short: as §5
[29] = system: Staphylococcus aureus; test: Antibacterial activity against methicillin resistant Staphylococcus aureus MFBF 10682 after 18 hrs by serial microdilution broth assay; format: functional; conditions: MFBF 10682, 18 h; in short: as §5
[30] = system: Staphylococcus aureus; test: Antibacterial activity against methicillin resistant Staphylococcus aureus MFBF 10679 after 18 hrs by serial microdilution broth assay; format: functional; conditions: MFBF 10679, 18 h; in short: as §5
[31] = Growth inhibition of human MCF7 cells by alamar blue assay; format: functional

| Compound | IC50 [1] | IC50 [2] | IC50 [3] | IC50 [4] | IC50 [5] | Activity [6] | IC50 [7] | IC50 [8] | inhibition [9] | Activity [10] | IC50 [11] | inhibition [12] | further results |
| --- | --- | --- | --- | --- | --- | --- | --- | --- | --- | --- | --- | --- | --- |
| COc1cc(NC(C)CCCNC(=O)NNC(=O)Nc2ccc(C(F)(F)F)cc2)c2ncccc2c1 (stereo not drawn) | 12 µM | 19 µM | 12 µM | 18 µM | 24 µM | 96.1% | 0.1 µM | 18 µM | 75.3% | 99% | 15 µM | 55.8% | IC50 [13]: 85 µM |
| COc1cc(NC(C)CCCNC(=O)Nc2cccc(O)c2)c2ncccc2c1 (stereo not drawn) | 27 µM | 46 µM | 25 µM | 25 µM | 24 µM | 52.3% | 11 µM | 32 µM | 66.9% | 48.6% | 48 µM | 50.8% | MIC50 [14]: 50 µg/mL (≈ 127 µM); MIC50 [15]: 50 µg/mL (≈ 127 µM); MIC50 [16]: 20 µg/mL (≈ 50.7 µM); MIC50 [17]: > 100 µg/mL; MIC50 [18]: > 100 µg/mL; MIC50 [19]: 100 µg/mL (≈ 254 µM); MIC50 [20]: 12.5 µg/mL (≈ 31.7 µM); Activity [21]: Non-Toxic; MIC50 [22]: 100 µg/mL (≈ 254 µM); MIC50 [23]: 100 µg/mL (≈ 254 µM); MIC50 [24]: > 100 µg/mL; hemolysis at 1 h, 100 ug/ml [25]: < 1%; MIC50 [26]: 50 µg/mL (≈ 127 µM); MIC50 [27]: 50 µg/mL (≈ 127 µM); MIC50 [28]: 50 µg/mL (≈ 127 µM); MIC50 [29]: 50 µg/mL (≈ 127 µM); MIC50 [30]: 100 µg/mL (≈ 254 µM) |
| COc1cccc2c1C(=O)c1c(O)c3c(c(O)c1C2=O)C[C@@](O)(C(=O)CO)C[C@@H]3O[C@H]1C[C@H](N)[C@H](O)[C@H](C)O1 [DOXORUBICIN] |  |  |  |  |  |  |  |  |  |  |  |  | IC95 [31]: 1 µM |
